# High-throughput results from PubChem.
# Rows were chosen to be rich in hits. Some 9.2% of all compounds tested hit in one or more screens of this group.
# Autophagy HCS = autophagy modulators in MEF cells, primary screen, imaging, high-content, MEF GFP-LC3; calls only at 10 µM (by protocol); AID 463193, 2010; MEF GFP-LC3 puncta imaging; test concentration mostly 10 µM; 0.98% of 190,000 active;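 active = percentage of spot-positive cells more than 3 SD above its plate mean, without a fluorescence outlier flag or 80% toxicity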;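 also: spot-positive cell cutoff set from DMSO-treated cells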
# PTEN del growth = growth suppression of PTEN-null HCT116, primary screen, cell-based, CellTiter-Glo | HCT116 PTEN-null viability, 60 h; stronger effect = lower value | viability, % at 10 µM | 1.2% of 140,000 active | AID 827, 2007;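 active = viability at or below a set limit, 4 SD under the median of all tested compounds, cut at about 3.7% in these data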;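 also: PTEN knockout HCT116 line with beta catenin targeted HCT116 as companion control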
# Lmaj promast = Leishmania major promastigote growth inhibition, primary screen; 9% of 200,000 active; inhibition, % at 10 µM; AID 1063, 2008; Leishmania major promastigotes, resazurin fluorescence viability; in the data active = inhibition above about 50%;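 also: promastigotes grown with compound for 44 hours at 28 °C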
# Dynein cargo inh = inhibitors of GR-EGFP nuclear translocation, primary screen, dynein cargo transport inhibitor project, imaging, high-content, 3617.4 mouse cells; 0.47% of 220,000 active; test concentration mostly 20 µM; stimulated with dexamethasone, 1 µM; stronger effect = lower value; AID 1381, 2008; z-score, hits read low;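 active = plate z-score of nuclear minus cytoplasmic receptor signal below a set negative limit, without overly bright fluorescence or cell loss, cut at about -3.5 in these data, passing the limit was not always enough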;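 also: z-score of nuclear minus cytoplasmic ring GR-EGFP intensity difference per well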
#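 Buffer or medium: tet-free, stripped-serum medium; Also added: dexamethasone, 1.0 µM final; Technique: high-content fluorescence imaging after fixation; Times: 48 h induction, 1 h compound, 30 min dex at 37 °C; Read-out: per-cell GR-EGFP intensity, nucleus versus surrounding cytoplasmic ring, well-averaged.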
# bCat KO growth = primary screen for growth suppressors in beta-catenin knockout HCT116 cells (colon tumor, human). AID 818, 2007. viability, % at 10 µM. 1.5% of 140,000 active. HCT116 beta-catenin knockout viability, CellTiter-Glo, 60 h; stronger effect = lower value;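 active = viability at or under a set limit, the compound median less 4 SD, cut at about 6% in these data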;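 also: 0% = Hyamine 1622 control at 20 µM and 100% = untreated cell control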
# Numbers without * were called inactive; i = inactive; nt = no result given; + = active, no number.
SMILES,Autophagy HCS,PTEN del growth,Lmaj promast,Dynein cargo inh,bCat KO growth
Clc1cccc(OCCCN2CCCC2)c1Cl,i,88,1,-0.7,90
CCC1S/C(=N\S(=O)(=O)c2cccs2)N(C2CCCCC2)C1=O (stereo not given),i,86,17,3.5,92
Cc1cc(C(=O)N/N=C/c2ccc([N+](=O)[O-])o2)c(C)o1,nt,nt,nt,-0.47,nt
O=C(CCCn1cnc([N+](=O)[O-])n1)Nc1cc(Cl)ccc1O,i,nt,72*,-0.75,nt
CC1=NN(c2ccc(C)c(C)c2)C(=O)/C1=C\C=C\c1ccc([N+](=O)[O-])o1,i,nt,98*,-1.8,nt
COc1cccc(CN2CCNC(=O)C2CC(=O)NCCc2nc(C)c(C)s2)c1OC (stereo not given),i,nt,-3,-0.4,nt
O=C(CCc1ccc(Oc2cc([N+](=O)[O-])cc([N+](=O)[O-])c2)cc1)N1CCCCC1,i,85,92*,nt,92
COC(=O)c1ccccc1NC(=O)C1CCN(S(=O)(=O)c2cc(C)ccc2OC)CC1,i,83,76*,0.66,81
COc1ccc(-c2cc(=O)oc3c(C)c(OC(=O)c4cccs4)ccc23)cc1,i,92,-3,-0.077,88
O=C1CCCCCN1CP(=O)(O)CN1CCCCCC1=O,nt,nt,nt,-0.54,nt
CCOC(=O)c1c(C)[nH]c(C)c1C(=O)COC(=O)c1cccc(S(=O)(=O)N(CC)CC)c1,i,86,99*,-0.6,73
CC(C)Cn1[nH]c2c3c(ccc2c1=O)C(=O)c1ccccc1C3=O,i,58,90*,0.2,65
CC(C)OC(=O)/C(=C/c1ccc2c(c1)c1ccccc1n2C)NC(=O)c1ccccc1,i,73,40,-0.33,84
COc1cccc(/C=N/NC(=O)c2cnn(-c3ccccc3)c2N)c1,nt,nt,nt,-0.59,nt
O=C(Cn1nc(Cc2cccnc2)c2ccccc2c1=O)N1CCN(C(=O)c2ccco2)CC1,i,96,73*,1.8,96
O=C(Nc1cccc(Cl)c1)Nc1ccccc1-n1ccnc1,i,nt,74*,-0.92,nt
CC(C)N1C(=O)CCC1C(=O)O (stereo not given),i,88,-4,0.38,84
COc1ccc(/C=C2\SC(=O)N(CCNC(=O)Cn3cnnn3)C2=O)cc1,i,89,56*,-0.52,82
CC(=O)C1=C(O)CCCC1=NCc1nc2ccccc2[nH]1,i,nt,8,1.7,nt
NS(=O)(=O)c1ccc(Nc2ncccc2[N+](=O)[O-])cc1,i,118,75*,0.5,105
COc1cc2c(OC(C)=O)c3c(c(-c4ccc5c(c4)OCO5)c2cc1OC)C(=O)OC3,+,nt,-8,-0.9,nt
COC(=O)c1[nH]c2ccccc2c1NC(=O)CN1CCN(C/C=C/c2ccccc2)CC1,i,55,64*,-0.16,57
Cc1cccc(N=Cc2c(O)cc(C)oc2=O)c1,i,nt,62*,-0.62,nt
CN1CCN(Cc2cc(Cl)c3cccnc3c2OC(=O)c2cccs2)CC1,i,5,27,-0.62,3.7*
COc1cccc2c1C(=O)c1c(O)c3c(c(O)c1C2=O)C[C@@](O)(C(=O)CO)C[C@@H]3O[C@H]1C[C@H](N)[C@H](O)[C@H](C)O1,i,4,100*,9.6,4.1*
SMILES,Autophagy HCS,PTEN del growth,Lmaj promast,Dynein cargo inh,bCat KO growth
CCOC(=O)c1csc(NNC=O)n1,i,95,-5,0.49,104
CC(C)CCN1CCN(Cc2cccn2-c2ccc(Cl)cn2)CC1CCO (stereo not given),i,nt,73*,0.34,nt
CCOC(=O)c1csc(NC(=O)CC2CCCC2)n1,i,nt,3,-0.0061,nt
Cc1ccc(S(=O)(=O)N(C)c2ccc(OCC(=O)Nc3nc4c(ccc5ccccc54)s3)cc2)cc1,i,80,11,-0.85,80
CCN1CCN(c2cc(C)c3cc(NC(=O)c4ccc(Br)o4)ccc3n2)CC1,+,9,100*,-0.32,8
CCOc1ccccc1NC(=O)c1ccc(OCC)c([N+](=O)[O-])c1,i,96,-3,-0.16,93
Cc1cc(C(=O)NCC23CC4CC(CC(C4)C2)C3)c(C)o1,i,nt,-2,-0.62,nt
CCN1CCN(c2cc(C)c3cc(NC(=S)N4CCN(c5ccc(F)cc5)CC4)ccc3n2)CC1,i,nt,38,0.79,nt
O=C(c1ccccc1)c1sc(N2CCCCCC2)nc1-c1ccccc1,i,89,13,0.28,88
